# Active and inactive are the calls of the source.
# Columns and labels:
# Staphylococcus aureus [1] = experiment: Antimicrobial activity against Staphylococcus aureus ATCC 29213 after passaging with CEM-101 by broth microdilution method; type: functional
# Outline: (§1)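 Multistep resistance selection by CLSI reference broth microdilution. The full content of the last well showing growth was resuspended in broth to a 0.5 McFarland standard, and 5 × 10^5 CFU/ml was used for the next MIC panel, repeated over 7 passage days. Reversion was checked by three consecutive drug-free agar passages, followed by a final broth microdilution MIC. A ≥8-fold MIC change from initial counted as significant resistance.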
# Staphylococcus aureus [2] = experiment: Antimicrobial activity against Staphylococcus aureus NRS384 after passaging with CEM-101 by broth microdilution method; type: functional; outline: as §1
# Staphylococcus aureus [3] = experiment: Antimicrobial activity against Staphylococcus aureus 004-573D after passaging with CEM-101 by broth microdilution method; type: functional; outline: as §1
# Staphylococcus aureus [4] = experiment: Antimicrobial activity against Staphylococcus aureus 117-472D after passaging with CEM-101 by broth microdilution method; type: functional; outline: as §1
# Staphylococcus aureus [5] = experiment: Antimicrobial activity against Staphylococcus aureus 024-11490A after passaging with CEM-101 by broth microdilution method; type: functional; outline: as §1
# Staphylococcus aureus [6] = experiment: Antimicrobial activity against Staphylococcus aureus 117-453D after passaging with CEM-101 by broth microdilution method; type: functional; outline: as §1
# [7] = system: Staphylococcus haemolyticus; experiment: Antimicrobial activity against Staphylococcus haemolyticus 064-4090A after passaging with CEM-101 by broth microdilution method; type: functional; outline: as §1
# Enterococcus faecalis [8] = experiment: Antimicrobial activity against Enterococcus faecalis ATCC 29212 after passaging with CEM-101 by broth microdilution method; type: functional; outline: as §1
# Enterococcus faecalis [9] = experiment: Antimicrobial activity against Enterococcus faecalis 061-6556A after passaging with CEM-101 by broth microdilution method; type: functional; outline: as §1
# Enterococcus faecalis [10] = experiment: Antimicrobial activity against Enterococcus faecalis 067-6633A after passaging with CEM-101 by broth microdilution method; type: functional; outline: as §1
# Enterococcus faecium [11] = experiment: Antimicrobial activity against Enterococcus faecium 067- after passaging with CEM-101 by broth microdilution method; type: functional; outline: as §1
# Enterococcus faecium [12] = experiment: Antimicrobial activity against Enterococcus faecium 086-15387A after passaging with CEM-101 by broth microdilution method; type: functional; outline: as §1
# Streptococcus pneumoniae [13] = experiment: Antimicrobial activity against Streptococcus pneumoniae ATCC 49619 after passaging with CEM-101 by broth microdilution method; type: functional; outline: as §1
# Streptococcus pneumoniae [14] = experiment: Antimicrobial activity against Streptococcus pneumoniae 063-1085A after passaging with CEM-101 by broth microdilution method; type: functional; outline: as §1
# Streptococcus pneumoniae [15] = experiment: Antimicrobial activity against Streptococcus pneumoniae 075-241B after passaging with CEM-101 by broth microdilution method; type: functional; outline: as §1
# Streptococcus pneumoniae [16] = experiment: Antimicrobial activity against Streptococcus pneumoniae 127-2273B after passaging with CEM-101 by broth microdilution method; type: functional; outline: as §1
# Streptococcus pyogenes [17] = experiment: Antimicrobial activity against Streptococcus pyogenes 117-1612A after passaging with CEM-101 by broth microdilution method; type: functional; outline: as §1
# Streptococcus pyogenes [18] = experiment: Antimicrobial activity against Streptococcus pyogenes 088-11708A after passaging with CEM-101 by broth microdilution method; type: functional; outline: as §1
# Streptococcus mitis [19] = experiment: Antimicrobial activity against Streptococcus mitis 051-4933A after passaging with CEM-101 by broth microdilution method; type: functional; outline: as §1
# Streptococcus mitis [20] = experiment: Antimicrobial activity against Streptococcus mitis 112-1885A after passaging with CEM-101 by broth microdilution method; type: functional; outline: as §1
# Haemophilus influenzae = experiment: Antimicrobial activity against Haemophilus influenzae ATCC 49247 after passaging with CEM-101 by broth microdilution method; type: functional; outline: as §1
# Moraxella catarrhalis = experiment: Antimicrobial activity against Moraxella catarrhalis 117-10142A after passaging with CEM-101 by broth microdilution method; type: functional; outline: as §1
# Staphylococcus aureus [21] = experiment: Antibacterial activity against Staphylococcus aureus ATCC 29213 assessed as log cell killing at 8 times MIC in 24 hrs by time kill study; type: functional
# Outline: (§2)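 Time-kill assay following earlier published methods. Each agent tested at 2×, 4× and 8× its MIC for the strain. Viable colony counts taken at 0, 2, 4, 8 and 24 h. Bactericidal activity defined as a ≥3 log10 CFU/ml drop from the starting inoculum within 24 h.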
# [22] = system: Staphylococcus epidermidis; experiment: Antibacterial activity against Staphylococcus epidermidis assessed as log cell killing at 8 times MIC in 24 hrs by time kill study; type: functional; outline: as §2
# Streptococcus pneumoniae [23] = experiment: Antibacterial activity against Streptococcus pneumoniae ATCC 49619 assessed as log cell killing at 8 times MIC in 24 hrs by time kill study; type: functional; outline: as §2
# Streptococcus pyogenes [24] = experiment: Antibacterial activity against Streptococcus pyogenes assessed as log cell killing at 8 times MIC in 24 hrs by time kill study; type: functional; outline: as §2
# Staphylococcus aureus [25] = experiment: Antibacterial activity against Staphylococcus aureus ATCC 29213 assessed as bactericidal at 2 times MIC in 24 hrs by time kill study; type: functional, organism-based; outline: as §2
# Staphylococcus aureus [26] = experiment: Antibacterial activity against Staphylococcus aureus ATCC 29213 assessed as bactericidal at 4 times MIC in 24 hrs by time kill study; type: functional, organism-based; outline: as §2
# Staphylococcus aureus [27] = experiment: Antibacterial activity against Staphylococcus aureus ATCC 29213 assessed as bactericidal at 8 times MIC in 24 hrs by time kill study; type: functional, organism-based; outline: as §2
# Enterococcus faecalis [28] = experiment: Antibacterial activity against Enterococcus faecalis ATCC 29212 assessed as bacteriostatic by time kill study; type: functional, organism-based; outline: as §2
# Streptococcus pneumoniae [29] = experiment: Antibacterial activity against Streptococcus pneumoniae 241B assessed as bacteriostatic by time kill study; type: functional, organism-based; outline: as §2
# Streptococcus pyogenes [30] = experiment: Antibacterial activity against Streptococcus pyogenes 088-11708A assessed as bactericidal at 2 times MIC in 24 hrs by time kill study; type: functional, organism-based; outline: as §2
# Streptococcus pyogenes [31] = experiment: Antibacterial activity against Streptococcus pyogenes 088-11708A assessed as bactericidal at 4 times MIC in 24 hrs by time kill study; type: functional, organism-based; outline: as §2
# Streptococcus pyogenes [32] = experiment: Antibacterial activity against Streptococcus pyogenes 088-11708A assessed as bactericidal at 8 times MIC in 24 hrs by time kill study; type: functional, organism-based; outline: as §2
# [33] = system: Staphylococcus epidermidis; experiment: Antimicrobial activity against Staphylococcus epidermidis 095-2777A by broth microdilution method
# [34] = system: Staphylococcus epidermidis; experiment: Antibacterial activity against Staphylococcus epidermidis 2777A assessed as bactericidal at 2 times MIC in 24 hrs by time kill study
# [35] = system: Staphylococcus epidermidis; experiment: Antibacterial activity against Staphylococcus epidermidis 2777A assessed as bactericidal at 4 times MIC in 24 hrs by time kill study
# [36] = system: Staphylococcus epidermidis; experiment: Antibacterial activity against Staphylococcus epidermidis 2777A assessed as bactericidal at 8 times MIC in 24 hrs by time kill study
# Streptococcus pneumoniae [37] = experiment: Antibacterial activity against Streptococcus pneumoniae ATCC 49619 assessed as bactericidal at 8 times MIC in 24 hrs by time kill study; type: functional, organism-based; outline: as §2
# Streptococcus pneumoniae [38] = experiment: Antibacterial activity against Streptococcus pneumoniae ATCC 49619 assessed as bactericidal at 2 times MIC in 24 hrs by time kill study; type: functional, organism-based; outline: as §2
# Streptococcus pneumoniae [39] = experiment: Antibacterial activity against Streptococcus pneumoniae ATCC 49619 assessed as bactericidal at 4 times MIC in 24 hrs by time kill study; type: functional, organism-based; outline: as §2
# Streptococcus pyogenes [40] = experiment: Antibacterial activity against Streptococcus pyogenes 117-1612A assessed as bactericidal at 8 times MIC in 24 hrs by time kill study; type: functional, organism-based; outline: as §2
# Streptococcus mitis [41] = experiment: Antibacterial activity against Streptococcus mitis 112-1885A assessed as bactericidal at 2 times MIC in 24 hrs by time kill study; type: functional, organism-based; outline: as §2
# Streptococcus mitis [42] = experiment: Antibacterial activity against Streptococcus mitis 112-1885A assessed as bactericidal at 4 times MIC in 24 hrs by time kill study; type: functional, organism-based; outline: as §2
# Streptococcus mitis [43] = experiment: Antibacterial activity against Streptococcus mitis 112-1885A assessed as bactericidal at 8 times MIC in 24 hrs by time kill study; type: functional, organism-based; outline: as §2
# [44] = system: Staphylococcus epidermidis; experiment: Antibacterial activity against Staphylococcus epidermidis 2777A assessed as bacteriostatic by time kill study
smiles,measurement,setting,value
CC[C@H]1OC(=O)[C@@](C)(F)C(=O)[C@H](C)[C@@H](O[C@@H]2O[C@H](C)C[C@H](N(C)C)[C@H]2O)[C@](C)(OC)C[C@@H](C)C(=O)[C@H](C)[C@H]2N(CCCCn3cc(-c4cccc(N)c4)nn3)C(=O)O[C@]12C [SOLITHROMYCIN],MIC,Staphylococcus aureus [1],0.06 µg/mL
same,MIC,Staphylococcus aureus [2],0.12 µg/mL
same,MIC,Staphylococcus aureus [3],0.12 µg/mL
same,MIC,Staphylococcus aureus [4],0.12 µg/mL
same,MIC,Staphylococcus aureus [5],0.12 µg/mL
same,MIC,Staphylococcus aureus [6],0.12 µg/mL
same,MIC,[7],0.12 µg/mL
same,MIC,Enterococcus faecalis [8],0.03 µg/mL
same,MIC,Enterococcus faecalis [9],0.06 µg/mL
same,MIC,Enterococcus faecalis [10],2 µg/mL
same,MIC,Enterococcus faecium [11],0.06 µg/mL
same,MIC,Enterococcus faecium [12],1 µg/mL
same,MIC,Streptococcus pneumoniae [13],0.008 µg/mL
same,MIC,Streptococcus pneumoniae [14],0.015 µg/mL
same,MIC,Streptococcus pneumoniae [15],0.015 µg/mL
same,MIC,Streptococcus pneumoniae [16],0.06 µg/mL
same,MIC,Streptococcus pyogenes [17],0.015 µg/mL
same,MIC,Streptococcus pyogenes [18],0.06 µg/mL
same,MIC,Streptococcus mitis [19],0.12 µg/mL
same,MIC,Streptococcus mitis [20],≤ 0.008 µg/mL
same,MIC,Haemophilus influenzae,2 µg/mL
same,MIC,Moraxella catarrhalis,0.12 µg/mL
same,Activity,Staphylococcus aureus [21],>=3 log10CFU/ml
same,Activity,[22],>=3 log10CFU/ml
same,Activity,Streptococcus pneumoniae [23],>=3 log10CFU/ml
same,Activity,Streptococcus pyogenes [24],>=3 log10CFU/ml
same,Activity,Staphylococcus aureus [25],Active
same,Activity,Staphylococcus aureus [26],Active
same,Activity,Staphylococcus aureus [27],Active
same,Activity,Enterococcus faecalis [28],Active
same,Activity,Streptococcus pneumoniae [29],Active
same,Activity,Streptococcus pyogenes [30],Active
same,Activity,Streptococcus pyogenes [31],Active
same,Activity,Streptococcus pyogenes [32],Active
same,MIC,[33],0.12 µg/mL
same,Activity,[34],Active
same,Activity,[35],Active
same,Activity,[36],Active
CC[C@H]1OC(=O)[C@H](C)[C@@H](O[C@H]2C[C@@](C)(OC)[C@@H](O)[C@H](C)O2)[C@H](C)[C@@H](O[C@@H]2O[C@H](C)C[C@H](N(C)C)[C@H]2O)[C@](C)(OC)C[C@@H](C)C(=O)[C@H](C)[C@@H](O)[C@]1(C)O [CLARITHROMYCIN],Activity,Staphylococcus aureus [27],Active
CC[C@H]1OC(=O)[C@H](C)[C@@H](O[C@H]2C[C@@](C)(OC)[C@@H](O)[C@H](C)O2)[C@H](C)[C@@H](O[C@@H]2O[C@H](C)C[C@H](N(C)C)[C@H]2O)[C@](C)(O)C[C@@H](C)C(=O)[C@H](C)[C@@H](O)[C@]1(C)O,Activity,Staphylococcus aureus [27],Active
same,Activity,Streptococcus pneumoniae [37],Active
same,Activity,Streptococcus pneumoniae [38],Active
same,Activity,Streptococcus pneumoniae [39],Active
same,Activity,Streptococcus pyogenes [40],Active
CC[C@H]1OC(=O)[C@H](C)C(=O)[C@H](C)[C@@H](O[C@@H]2O[C@H](C)C[C@H](N(C)C)[C@H]2O)[C@](C)(OC)C[C@@H](C)C(=O)[C@H](C)[C@H]2N(CCCCn3cnc(-c4cccnc4)c3)C(=O)O[C@]12C,Activity,Staphylococcus aureus [27],Active
same,Activity,Streptococcus mitis [41],Active
same,Activity,Streptococcus mitis [42],Active
same,Activity,Streptococcus mitis [43],Active
same,Activity,[44],Active

# From ChEMBL document CHEMBL1255443, “CEM-101 activity against Gram-positive organisms” (Antimicrob Agents Chemother, 2010)
